Screening results deposited in PubChem by The Scripps Research Institute Molecular Screening Center.
MBD2 DNA inh: inhibitors of MBD2 binding to methylated DNA, primary screen, biochemical, TR-FRET, DNA-binding domain, human. inhibition, % at 4.4 µM. AID 686964, 2013. Methyl-CpG-binding domain protein 2 (Homo sapiens), Q9UBB5. MBD2 binding to methylated oligonucleotide. hit rate 0.31% among 370,000; in the data active = inhibition above about 13%
UHRF1 binding: UHRF1 methylated DNA binding inhibitors, primary screen, counter-screen for MBD2 inhibitor project, biochemical, TR-FRET, human UHRF1, single concentration; E3 ubiquitin-protein ligase UHRF1 (Homo sapiens), Q96T88; UHRF1 binding to methylated oligo; inhibition, % at 4.4 µM; hit rate 0.75% among 370,000; in the data active = inhibition above about 21%;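 note: UHRF1 SRA domain binding a hemimethylated CpG hairpin DNA probe; 0% = median of test compound wells and 100% = reference inhibitor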
TDP2 absorb: human TDP2 enzyme inhibitors, primary screen, biochemical, epi absorbance, recombinant enzyme | AID 720702, 2013 | T5PNP hydrolysis, p-nitrophenol absorbance 415 nm | hit rate 0.34% among 370,000 | inhibition, % at 12.8 µM;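 active = inhibition above the mean of all tested compounds plus 3 SD, set per campaign, cut at about 25% in these data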;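 note: 0% = DMSO with enzyme and 100% = buffer with substrate but no TDP2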
Target sequence (O95551 whole entry, looked up): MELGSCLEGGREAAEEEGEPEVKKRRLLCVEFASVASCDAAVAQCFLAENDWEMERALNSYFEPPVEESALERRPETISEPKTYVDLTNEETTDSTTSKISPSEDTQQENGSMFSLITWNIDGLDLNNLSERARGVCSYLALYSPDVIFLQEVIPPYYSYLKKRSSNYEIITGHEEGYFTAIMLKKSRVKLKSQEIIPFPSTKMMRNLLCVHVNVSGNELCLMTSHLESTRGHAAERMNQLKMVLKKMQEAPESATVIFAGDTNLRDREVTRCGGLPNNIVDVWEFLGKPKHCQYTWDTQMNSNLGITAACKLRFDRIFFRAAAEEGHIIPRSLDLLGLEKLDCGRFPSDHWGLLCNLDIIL
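Test system: Human TDP2 enzyme | Reagent: 5 mM T5PNP | Compound dosing: 12.8 µM single point, 1% DMSO | Incubation: Enzyme reaction with compound for 2 h at 37 °C | Technique: p-Nitrophenol epi absorbance | Read-out: % inhibition relative to enzyme-containing and enzyme-free wells | Benchmarks: High control without enzyme, low control DMSO plus TDP2 | Replicates: Singlicate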
LEDGF integ inh: blockers of LEDGF/p75-dependent integrase strand transfer – biochemical, TR-FRET, high throughput, primary screen; HIV-1 integrase (with human LEDGF/p75); TR-FRET IN-LEDGF/p75 DNA integration, Eu/Cy5; inhibition, % at 3.7 µM; hit rate 0.64% among 370,000; AID 743269, 2014;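 active = inhibition above the screen-wide mean plus 3 SD, cut at about 13% in these data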;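 note: signal is the Cy5 over europium emission ratio at 671 and 618 nm; 0% = plate median of compound wells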
IN multimer up: HIV-1 IN multimer formation enhancers, counter-screen for LEDGF/p75 integration inhibitor project, biochemical, TR-FRET. activation, % at 7.7 µM. shares compounds with LEDGF integ inh. AID 1053131, 2014. TR-FRET HIV-1 integrase multimerization. hit rate 17% among 2,000; in the data active = activation above about 8.9%
TRFRET interf: TR-FRET optical interference artefacts, confirmation, artefact control for LEDGF/p75-dependent integration inhibitor project, biochemical, HIV-1 IN multimerization. shares compounds with LEDGF integ inh. inhibition, % at 7.7 µM. 2,000 tested, under 10 active. AID 1053135, 2014. TR-FRET optical interference counterscreen;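 active = inhibition above the mean over all tested compounds plus 3 SD, which no compound reached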;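 note: 0% = integrase with antibodies and DMSO and 100% = antibodies without integrase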
IN-LEDGF confirm: inhibitors of HIV-1 IN-LEDGF/p75 DNA integration, confirmation, biochemical, TR-FRET; hit rate 36% among 2,000; shares compounds with LEDGF integ inh; inhibition, % at 3.7 µM; TR-FRET LEDGF/p75-dependent HIV-1 integration; in the data active = inhibition above about 14%
An asterisk follows results filed as active; nt = no result given. Only some compounds are listed: those with a hit (about 1.6% of all), similar ones and a draw of the others.

SMILES	MBD2 DNA inh	UHRF1 binding	TDP2 absorb	LEDGF integ inh	IN multimer up	TRFRET interf	IN-LEDGF confirm
C(=N\Nc1nc2ccccc2s1)/c1cccs1	2	0	-1	1	nt	nt	nt
CCOC(=O)N1CCN(C(=O)C[C@H]2C[C@@]3(C(=O)OC)C(=C[C@H](C(C)C)O[C@@H]3C3CC3)N(Cc3ccco3)C2=O)CC1	-10	-3	5	2	nt	nt	nt
COC(=O)[C@]1(CC(C)C)NC=C(C(=O)c2ccccc2)[C@@H]1c1cccs1	-3	-1	0	5	nt	nt	nt
CCC(c1nc2ccccc2[nH]1)n1c(-c2ccc3cc[nH]c3c2)nc2ccccc21 (stereo not drawn)	2	2	-3	0	nt	nt	nt
O=C(N/N=C/c1ccc2ncccc2c1)c1cc(-c2cccs2)nc2ccccc12	-2	1	-4	23*	0	-1	-2
CCOc1ccc(S(=O)(=O)NCCC(=O)N2CCN(c3ncccn3)CC2)cc1	3	-2	-2	77*	1	-7	3
COc1cccc(C(=O)N[C@H](C(=O)N2CCC[C@H]2C(=O)NCCc2ccccc2Cl)c2ccccc2)c1	0	-1	9	-1	nt	nt	nt
COc1ccc(CCNC(=O)c2cccs2)cc1OC	-7	4	4	1	nt	nt	nt
CCOC(=O)CCCCC(=O)c1[nH]c(=O)[nH]c1CSc1nc(C)cc(=O)[nH]1	5	0	-11	35*	4	-16	49*
Cc1cccc(N/N=C/c2ccc(O)c(O)c2O)c1	7	7	-11	70*	9.1*	-46	29*
O=C1CSc2ccccc2N1Cc1ccc(F)cc1	-1	-3	-4	38*	1	-5	-5
Brc1ccc2cccnc2c1	1	2	-4	-2	nt	nt	nt
CC(=O)NC(=S)Nc1ccc(NC(=S)NC(=O)/C=C/c2ccco2)cc1	0	-2	-5	3	nt	nt	nt
S=c1[nH]nc(-c2ccccc2)n1/N=C/C=C/c1ccco1	0	2	3	14*	1	-5	16*
C[C@@H]1ON(C)[C@H]2C[C@H]3c4[nH]c5c(-c6ccc(Cl)cc6)cccc5c4CCN3C(=O)[C@@H]12	-1	1	-8	1	nt	nt	nt
COC(=O)C1=C(C)N(C)C(C)=C(C(=O)OC)C1c1ccc(Cl)cc1	-5	-2	1	-1	nt	nt	nt
Cc1cc(C)c(S(=O)(=O)/N=C2\C=C(NS(=O)(=O)c3ccccc3)C(=O)c3ccccc32)c(C)c1	1	2	-8	-1	nt	nt	nt
Cc1nc2cc(-c3ccsc3-n3c(C)ccc3C)[nH]n2c(=O)c1Cl	8	32*	3	48*	8	-41	33*
COC(=O)[C@@]12CCCCC3=C1N(CCC3)C(=O)[C@H]2CC(=O)N1CCC(c2ccccc2)CC1	2	1	3	1	nt	nt	nt
CCOC(=O)C1CCN(C(=O)COC(=O)c2ccc(Br)o2)CC1	-6	-4	-9	-3	nt	nt	nt
CN=c1scc(-c2cccs2)n1/N=C/c1ccc(O)c(O)c1O	4	8	-1	28*	5	-25	42*
CC1Cn2c(CCc3ccccc3)nnc2S1 (stereo not drawn)	3	1	4	23*	0	-1	-6
O=C(Nc1ccc(S(=O)(=O)Nc2ncccn2)cc1)c1ccccc1Cl	-1	-1	10	-1	nt	nt	nt
O=C(CN1CCN(c2ccc(F)cc2)CC1)Nc1ccc(F)c(F)c1	4	18	-10	3	nt	nt	nt
O=C(/C=C/c1ccco1)NC(=S)Nc1ccc(N2CCCC2)cc1	0	8	2	18*	4	-21	-1
SMILES	MBD2 DNA inh	UHRF1 binding	TDP2 absorb	LEDGF integ inh	IN multimer up	TRFRET interf	IN-LEDGF confirm
COc1ccc(NC(=O)CCc2ccccc2)cc1NC(=O)c1ccco1	3	4	-8	0	nt	nt	nt
CNc1cncc(-c2cccc(C(=O)NCCN(C)C)c2)n1	-5	-3	-3	0	nt	nt	nt
Cc1cc(Nc2cccc(C(F)(F)F)c2)cc(=O)n1-c1cccc(C(F)(F)F)c1	4	1	-6	-1	nt	nt	nt
COc1cccc(NC(=O)c2cccnn2)c1	-4	-1	7	-1	nt	nt	nt
O=S1(=O)c2c(cccc2N2CCC[C@@H]2CO)O[C@H]2CCN1C2	0	7	-7	4	nt	nt	nt
Nc1nc(SCC(=O)N2N=C3/C(=C/c4ccco4)CCCC3C2c2ccco2)n[nH]1 (stereo not drawn)	1	-3	9	18*	1	-4	6
COC(=O)c1cc(S(=O)(=O)N2CCCC2)c(Cl)cc1Cl	-1	-4	-1	61*	0	1	-8
COc1cccc(C#Cc2ccc3c(c2)O[C@H](CN(C)C)[C@@H](C)CN([C@@H](C)CO)S3(=O)=O)c1	6	18	3	1	nt	nt	nt
Cc1ccc(-c2nnc(SCc3ccc([N+](=O)[O-])cc3)n2-c2ccccc2)cc1	7	2	0	1	nt	nt	nt
COCCN(CCOC)Cc1c(O)ccc2c1O/C(=C\c1ccco1)C2=O	2	25*	9	41*	24*	-84	22*
O=C(CSc1n[nH]c(=O)n1-c1ccccc1)Nc1ccccc1	-6	-2	-24	2	nt	nt	nt
O=C(CSc1nnc(Cc2cccs2)n1C1CCCCC1)N1CCCc2ccccc21	-4	-2	2	14*	1	-3	3
O=C(NCCc1ccccc1)C(=O)NCC1CCCO1 (stereo not drawn)	8	2	-11	84*	-1	5	-6
O=C1CSC(c2ccc(Cl)c(Cl)c2)N1c1nccs1 (stereo not drawn)	-2	2	-9	18*	-2	11	-4
COC(=O)c1ccccc1NC(=O)NCc1cccnc1	7	4	-3	1	nt	nt	nt
O=C(O)c1cccc(Cl)n1	-4	0	4	83*	2	-8	-4
O=C(N/N=C/c1c(O)n(Cc2ccco2)c(=O)[nH]c1=O)c1ccccc1	-5	34*	-9	53*	13*	-64	6
O=c1cc(-c2ccc(O)c(O)c2)oc2c1ccc1ccccc12	10	-1	-6	51*	2	-8	68*
